# Laboratory results as given in paper PMC4806784 (Investigational new drugs, 2015).
# Tests used:
# Safety and tolerability = assay type: in vivo
# [1] = test system: phospho-Aurora B (pAurB) and phospho-histone H3 (pHH3); test: Immunohistochemistry of hair follicles and skin biopsies; assay type: in vivo, human; conditions: Panel 1 (MT), pre- and post-dose hair follicles and skin biopsies
# Procedure, shortened: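 Plucked scalp hair follicles (from at least 15 hair shafts) and skin punch biopsies were taken pre-dose and on Cycle 1 Day 2, 4 (±1) h after the third oral BID Q12hr dose. Only Panel 1 monotherapy patients were sampled. Phospho-Aurora B and phospho-histone H3 were assessed by immunohistochemistry as change from baseline.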
# AK-A = conditions: adenosine triphosphate-competitive inhibitor; cited from earlier work
# [2] = test system: other kinases, including both Aurora B and Aurora C; conditions: cited from earlier work
# [3] = test system: human tumor cell lines and xenograft models; conditions: subset of human tumor cell lines and xenograft models; cited from earlier work
# [4] = Crossover from Panel 1 to Panel 2 (n = 4)
# [5] = Panel 2: MK-5108 CT with docetaxel 60 mg/m^2 (n = 17)
# [6] = Panel 2: MK-5108 CT with docetaxel (N = 17)
smiles,measurement,setting,value
O=C(O)[C@]1(Cc2cccc(Nc3nccs3)n2)CC[C@@H](Oc2cccc(Cl)c2F)CC1 [MK-5108],Drug-related AEs by SOC: Blood and lymphatic system disorders,Safety and tolerability; Crossover (N = 4),2 (50.0) n (%)
same,Drug-related AEs by SOC: Gastrointestinal disorders,Safety and tolerability; Crossover (N = 4),1 (25.0) n (%)
same,Drug-related AEs by SOC: General disorders and administration site conditions,Safety and tolerability; Crossover (N = 4),2 (50.0) n (%)
same,Drug-related AEs by SOC: Infections and infestations,Safety and tolerability; Crossover (N = 4),0 (0.0) n (%)
same,Drug-related AEs by SOC: Investigations,Safety and tolerability; Crossover (N = 4),1 (25.0) n (%)
same,Drug-related AEs by SOC: Metabolism and nutrition disorders,Safety and tolerability; Crossover (N = 4),2 (50.0) n (%)
same,Drug-related AEs by SOC: Musculoskeletal and connective tissue disorders,Safety and tolerability; Crossover (N = 4),1 (25.0) n (%)
same,Drug-related AEs by SOC: Nervous system disorders,Safety and tolerability; Crossover (N = 4),1 (25.0) n (%)
same,"Drug-related AEs by SOC: Respiratory, thoracic and mediastinal disorders",Safety and tolerability; Crossover (N = 4),1 (25.0) n (%)
same,Drug-related AEs by SOC: Skin and subcutaneous tissue disorders,Safety and tolerability; Crossover (N = 4),1 (25.0) n (%)
same,Drug-related AEs by SOC: Vascular disorders,Safety and tolerability; Crossover (N = 4),0 (0.0) n (%)
same,"Patients with drug-related AEs, highest grade: Grade 1",Safety and tolerability; Crossover (N = 4),1 (25.0) n (%)
same,"Patients with drug-related AEs, highest grade: Grade 2",Safety and tolerability; Crossover (N = 4),0 (0.0) n (%)
same,"Patients with drug-related AEs, highest grade: Grade 3",Safety and tolerability; Crossover (N = 4),1 (25.0) n (%)
same,"Patients with drug-related AEs, highest grade: Grade 4",Safety and tolerability; Crossover (N = 4),1 (25.0) n (%)
same,Patients with no drug-related AEs,Safety and tolerability; Crossover (N = 4),1 (25.0) n (%)
same,Patients with one or more drug-related AEs,Safety and tolerability; Crossover (N = 4),3 (75.0) n (%)
same,Death,Safety and tolerability; [4],0 n (%)
same,Discontinued treatment due to a drug-related AE,Safety and tolerability; [4],0 n (%)
same,Discontinued treatment due to a drug-related SAE,Safety and tolerability; [4],0 n (%)
same,Discontinued treatment due to an SAE,Safety and tolerability; [4],0 n (%)
same,Discontinued treatment due to any AE,Safety and tolerability; [4],0 n (%)
same,Patients with any AE,Safety and tolerability; [4],4 (100.0) n (%)
same,Patients with drug-related AE,Safety and tolerability; [4],3 (75.0) n (%)
same,Patients with no AE,Safety and tolerability; [4],0 n
same,Patients with serious AE,Safety and tolerability; [4],0 n (%)
same,Patients with serious drug-related AE,Safety and tolerability; [4],0 n (%)
same,MTD,"Safety and tolerability; MK-5108 MT, doses up to 1800 mg Q12hr",not established
same,tolerability,"Safety and tolerability; MT, doses up to 1800 mg Q12hr (3600 mg/day)",generally well tolerated
same,patients experiencing a DLT,Safety and tolerability; Panel 1 (MT),no patients
same,patients with a Grade 3 or 4 drug-related AE,Safety and tolerability; Panel 1 (MT),No patients
same,AEs (all grades and doses) by SOC: General disorders and administration site conditions,"Safety and tolerability; Panel 1 (MT), 11/14",78.6%
same,AEs (all grades and doses) by SOC: Gastrointestinal disorders,"Safety and tolerability; Panel 1 (MT), 12/14",85.7%
same,Drug-related AEs by SOC: Blood and lymphatic system disorders,Safety and tolerability; Panel 1: MK-5108 MT (N = 14),4 (28.6) n (%)
same,Drug-related AEs by SOC: Gastrointestinal disorders,Safety and tolerability; Panel 1: MK-5108 MT (N = 14),7 (50.0) n (%)
same,Drug-related AEs by SOC: General disorders and administration site conditions,Safety and tolerability; Panel 1: MK-5108 MT (N = 14),7 (50.0) n (%)
same,Drug-related AEs by SOC: Infections and infestations,Safety and tolerability; Panel 1: MK-5108 MT (N = 14),0 (0.0) n (%)
same,Drug-related AEs by SOC: Investigations,Safety and tolerability; Panel 1: MK-5108 MT (N = 14),2 (14.3) n (%)
same,Drug-related AEs by SOC: Metabolism and nutrition disorders,Safety and tolerability; Panel 1: MK-5108 MT (N = 14),2 (14.3) n (%)
same,Drug-related AEs by SOC: Musculoskeletal and connective tissue disorders,Safety and tolerability; Panel 1: MK-5108 MT (N = 14),1 (7.1) n (%)
same,Drug-related AEs by SOC: Nervous system disorders,Safety and tolerability; Panel 1: MK-5108 MT (N = 14),3 (21.4) n (%)
same,"Drug-related AEs by SOC: Respiratory, thoracic and mediastinal disorders",Safety and tolerability; Panel 1: MK-5108 MT (N = 14),1 (7.1) n (%)
same,Drug-related AEs by SOC: Skin and subcutaneous tissue disorders,Safety and tolerability; Panel 1: MK-5108 MT (N = 14),1 (7.1) n (%)
same,Drug-related AEs by SOC: Vascular disorders,Safety and tolerability; Panel 1: MK-5108 MT (N = 14),0 (0.0) n (%)
same,"Patients with drug-related AEs, highest grade: Grade 1",Safety and tolerability; Panel 1: MK-5108 MT (N = 14),3 (21.4) n (%)
same,"Patients with drug-related AEs, highest grade: Grade 2",Safety and tolerability; Panel 1: MK-5108 MT (N = 14),5 (35.7) n (%)
same,"Patients with drug-related AEs, highest grade: Grade 3",Safety and tolerability; Panel 1: MK-5108 MT (N = 14),0 (0.0) n (%)
same,"Patients with drug-related AEs, highest grade: Grade 4",Safety and tolerability; Panel 1: MK-5108 MT (N = 14),0 (0.0) n (%)
same,Patients with no drug-related AEs,Safety and tolerability; Panel 1: MK-5108 MT (N = 14),6 (42.9) n (%)
same,Patients with one or more drug-related AEs,Safety and tolerability; Panel 1: MK-5108 MT (N = 14),8 (57.1) n (%)
same,Death,Safety and tolerability; Panel 1: MK-5108 MT (n = 14),1 (7.1) n (%)
same,Discontinued treatment due to a drug-related AE,Safety and tolerability; Panel 1: MK-5108 MT (n = 14),0 n (%)
same,Discontinued treatment due to a drug-related SAE,Safety and tolerability; Panel 1: MK-5108 MT (n = 14),0 n (%)
same,Discontinued treatment due to an SAE,Safety and tolerability; Panel 1: MK-5108 MT (n = 14),1 (7.1) n (%)
same,Discontinued treatment due to any AE,Safety and tolerability; Panel 1: MK-5108 MT (n = 14),2 (14.3) n (%)
same,Patients with any AE,Safety and tolerability; Panel 1: MK-5108 MT (n = 14),14 (100.0) n (%)
same,Patients with drug-related AE,Safety and tolerability; Panel 1: MK-5108 MT (n = 14),8 (57.1) n (%)
same,Patients with no AE,Safety and tolerability; Panel 1: MK-5108 MT (n = 14),0 n
same,Patients with serious AE,Safety and tolerability; Panel 1: MK-5108 MT (n = 14),4 (28.6) n (%)
same,Patients with serious drug-related AE,Safety and tolerability; Panel 1: MK-5108 MT (n = 14),0 n (%)
same,patients experiencing a DLT,"Safety and tolerability; Panel 2 (CT), 100 mg Q12hr (200 mg/day), febrile neutropenia (Grade 3)",one patient
same,patients experiencing any DLTs,"Safety and tolerability; Panel 2 (CT), 150 mg Q12hr, 6 patients",None
same,DLTs,"Safety and tolerability; Panel 2 (CT), 225 mg Q12hr (450 mg/day), febrile neutropenia (Grade 4) and infection (Grade 3)",2
same,AEs (all grades and doses) by SOC: Gastrointestinal disorders,"Safety and tolerability; Panel 2 (CT), 12/17",70.6%
same,AEs (all grades and doses) by SOC: Metabolism and nutrition disorders,"Safety and tolerability; Panel 2 (CT), 12/17",70.6%
same,AEs (all grades and doses) by SOC: Skin and subcutaneous tissue disorders,"Safety and tolerability; Panel 2 (CT), 12/17",70.6%
same,patients with a Grade 3 or 4 drug-related AE,"Safety and tolerability; Panel 2 (CT), 12/17",70.6%
same,AEs (all grades and doses) by SOC: Blood and lymphatic system disorders,"Safety and tolerability; Panel 2 (CT), 15/17",88.2%
same,AEs (all grades and doses) by SOC: General disorders and administration site conditions,"Safety and tolerability; Panel 2 (CT), 15/17",88.2%
same,Death,Safety and tolerability; [5],0 n (%)
same,Discontinued treatment due to a drug-related AE,Safety and tolerability; [5],1 (5.9) n (%)
same,Discontinued treatment due to a drug-related SAE,Safety and tolerability; [5],1 (5.9) n (%)
same,Discontinued treatment due to an SAE,Safety and tolerability; [5],2 (11.8) n (%)
same,Discontinued treatment due to any AE,Safety and tolerability; [5],2 (11.8) n (%)
same,Patients with any AE,Safety and tolerability; [5],17 (100.0) n (%)
same,Patients with drug-related AE,Safety and tolerability; [5],15 (88.2) n (%)
same,Patients with no AE,Safety and tolerability; [5],0 n
same,Patients with serious AE,Safety and tolerability; [5],9 (52.9) n (%)
same,Patients with serious drug-related AE,Safety and tolerability; [5],4 (23.5) n (%)
same,Drug-related AEs by SOC: Blood and lymphatic system disorders,Safety and tolerability; [6],14 (82.4) n (%)
same,Drug-related AEs by SOC: Gastrointestinal disorders,Safety and tolerability; [6],11 (64.7) n (%)
same,Drug-related AEs by SOC: General disorders and administration site conditions,Safety and tolerability; [6],11 (64.7) n (%)
same,Drug-related AEs by SOC: Infections and infestations,Safety and tolerability; [6],4 (23.5) n (%)
same,Drug-related AEs by SOC: Investigations,Safety and tolerability; [6],5 (29.4) n (%)
same,Drug-related AEs by SOC: Metabolism and nutrition disorders,Safety and tolerability; [6],9 (52.9) n (%)
same,Drug-related AEs by SOC: Musculoskeletal and connective tissue disorders,Safety and tolerability; [6],5 (29.4) n (%)
same,Drug-related AEs by SOC: Nervous system disorders,Safety and tolerability; [6],3 (17.6) n (%)
same,"Drug-related AEs by SOC: Respiratory, thoracic and mediastinal disorders",Safety and tolerability; [6],5 (29.4) n (%)
same,Drug-related AEs by SOC: Skin and subcutaneous tissue disorders,Safety and tolerability; [6],8 (47.1) n (%)
same,Drug-related AEs by SOC: Vascular disorders,Safety and tolerability; [6],2 (11.8) n (%)
same,"Patients with drug-related AEs, highest grade: Grade 1",Safety and tolerability; [6],0 (0.0) n (%)
same,"Patients with drug-related AEs, highest grade: Grade 2",Safety and tolerability; [6],3 (17.6) n (%)
same,"Patients with drug-related AEs, highest grade: Grade 3",Safety and tolerability; [6],6 (35.3) n (%)
same,"Patients with drug-related AEs, highest grade: Grade 4",Safety and tolerability; [6],6 (35.3) n (%)
same,Patients with no drug-related AEs,Safety and tolerability; [6],2 (11.8) n (%)
same,Patients with one or more drug-related AEs,Safety and tolerability; [6],15 (88.2) n (%)
same,Drug-related AEs by SOC: Blood and lymphatic system disorders,Safety and tolerability; Total (N = 35),20 (57.1) n (%)
same,Drug-related AEs by SOC: Gastrointestinal disorders,Safety and tolerability; Total (N = 35),19 (54.3) n (%)
same,Drug-related AEs by SOC: General disorders and administration site conditions,Safety and tolerability; Total (N = 35),20 (57.1) n (%)
same,Drug-related AEs by SOC: Infections and infestations,Safety and tolerability; Total (N = 35),4 (11.4) n (%)
same,Drug-related AEs by SOC: Investigations,Safety and tolerability; Total (N = 35),8 (22.9) n (%)
same,Drug-related AEs by SOC: Metabolism and nutrition disorders,Safety and tolerability; Total (N = 35),13 (37.1) n (%)
same,Drug-related AEs by SOC: Musculoskeletal and connective tissue disorders,Safety and tolerability; Total (N = 35),7 (20.0) n (%)
same,Drug-related AEs by SOC: Nervous system disorders,Safety and tolerability; Total (N = 35),7 (20.0) n (%)
same,"Drug-related AEs by SOC: Respiratory, thoracic and mediastinal disorders",Safety and tolerability; Total (N = 35),7 (20.0) n (%)
same,Drug-related AEs by SOC: Skin and subcutaneous tissue disorders,Safety and tolerability; Total (N = 35),10 (28.6) n (%)
same,Drug-related AEs by SOC: Vascular disorders,Safety and tolerability; Total (N = 35),2 (5.7) n (%)
same,"Patients with drug-related AEs, highest grade: Grade 1",Safety and tolerability; Total (N = 35),4 (11.4) n (%)
same,"Patients with drug-related AEs, highest grade: Grade 2",Safety and tolerability; Total (N = 35),8 (22.9) n (%)
same,"Patients with drug-related AEs, highest grade: Grade 3",Safety and tolerability; Total (N = 35),7 (20.0) n (%)
same,"Patients with drug-related AEs, highest grade: Grade 4",Safety and tolerability; Total (N = 35),7 (20.0) n (%)
same,Patients with no drug-related AEs,Safety and tolerability; Total (N = 35),9 (25.7) n (%)
same,Patients with one or more drug-related AEs,Safety and tolerability; Total (N = 35),26 (74.3) n (%)
same,change from baseline in pHH3 and pAurB (IHC),[1],no clear dose-related increases
same,IC50,AK-A,0.064 nM
same,target specificity relative to other kinases,[2],comparatively high target specificity
same,single-agent activity,[3],modest single-agent activity
